Rows were chosen to be rich in hits. Some 2% of all compounds tested hit in one or more screens of this group.
UPR CHOP act: activators of apoptotic arm of unfolded protein response (CHOP); CHO-CHOP luciferase reporter, UPR activation, luminescence; percent of tunicamycin response over DMSO baseline; activation, % at 10 µM; actives 0.34% (n = 330,000);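 active = at 10 µM dose, activation of 40% or more, normalized to positive control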;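 note: 100% = tunicamycin at 10 µg/mL and 0% = DMSO alone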
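Evaluation: % reporter activation, DMSO baseline versus tunicamycin full activation; System: CHO-CHOP luciferase reporter cell line; Input: 500 cells/well; Incubation: 6 h compound treatment, 37 °C; Measured by: Steady-Glo luciferase luminescence; Dosing: one dose, 10 µM in 0.5% DMSO; Buffer or medium: F12 medium, 10% FBS; Benchmarks: positive tunicamycin 10 µg/mL, negative DMSO alone.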
MC4R antagonist: antagonists of human melanocortin 4 receptor (MC4R); P32245; MC4R-expressing cells, MTII-stimulated cAMP, LANCE TR-FRET; AID 540295; actives 0.48% (n = 360,000); inhibition, % at 6.5 µM;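 active = inhibition above its plate's cutoff, the mean of tested wells on that plate plus 3 SD, cut at about 29% in these data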;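 note: 0% = Melanotan II alone and 100% = Melanotan II plus saturating MCL0020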
Target sequence (P32245 whole entry, looked up): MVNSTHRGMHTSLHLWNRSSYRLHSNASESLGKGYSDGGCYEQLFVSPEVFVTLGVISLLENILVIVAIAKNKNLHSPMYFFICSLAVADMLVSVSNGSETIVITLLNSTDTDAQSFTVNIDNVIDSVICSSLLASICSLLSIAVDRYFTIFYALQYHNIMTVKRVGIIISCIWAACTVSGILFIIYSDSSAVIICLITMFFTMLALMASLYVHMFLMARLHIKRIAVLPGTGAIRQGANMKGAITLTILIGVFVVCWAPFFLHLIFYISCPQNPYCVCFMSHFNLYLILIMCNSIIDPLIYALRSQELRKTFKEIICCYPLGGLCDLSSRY
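material = U2OS cells stably expressing human melanocortin 4 receptor (MC4R) | also added = Melanotan II challenge | dosing = single nominal compound dose of 6.5 µM | detection = TR-FRET with Eu-cAMP and labeled anti-cAMP, 671 nm | replication = singlicate | timing = compound 30 min, challenge 1 h, detection 1 h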
MC4R ag barr: human MC4R agonism via beta-arrestin | P32245 | U2OS MC4R beta-arrestin complementation, luminescence; percent of melanotan II response, DMSO zero | activation, % at 8.9 µM | actives 0.98% (n = 360,000);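 active = activation above a per-plate cutoff, the mean activation of sample wells on that plate plus 3 SD, cut at about 8% in these data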
A1 inh: inhibitors of the anti-apoptotic protein A1, read as caspase activation; MEF A1-2A-BIM cells, Caspase-Glo 3/7 luminescence, 3 h; percent of clofoctol response, vehicle zero; caspase activation, % (no concentration beside the values); actives 0.066% (n = 330,000); AID 2462;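 active = over half of replicate activation scores above 10%, or exactly half above 10 with the replicate mean above 10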
XBP1 UPR activ: adaptive UPR (XBP1) activation. CHO-XBP1 luciferase reporter, IRE1-XBP1 UPR activation, luminescence; percent of tunicamycin response, DMSO as zero. activation, % at 20 µM. actives 0.33% (n = 330,000). AID 463104;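 active = versus positive control, 20 µM dose yields 30% or more activation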;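 note: 100% = tunicamycin at 10 µg/mL and 0% = DMSO only wells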
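Material: CHO cell line with stable XBP1 luciferase reporter; schedule: 16-18 h cell attachment at 37 °C, then 6 h compound exposure; signal: glow luminescence from Steady-Glo reagent; medium: serum-containing F12 medium, 10% FBS; benchmarks: tunicamycin 10 µg/mL and vehicle-only wells; read-out: percent activation relative to tunicamycin reference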
cAMP nonselect: nonselective cAMP signaling inhibitor, MC4R antagonist counter-screen | shares compounds with MC4R antagonist | actives 26% (n = 1,600) | parental U2OS, forskolin cAMP, LANCE TR-FRET | inhibition, % at 6.5 µM | AID 602193;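 active = mean inhibition over triplicates above the low-control well mean plus 3 SD, set per campaign, cut at about 13% in these data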;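 note: signal is single emission at 671 nm which falls as cellular cAMP rises; 0% = forskolin-stimulated wells and 100% = buffer without forskolin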
MC4R antag conf: human MC4R cAMP antagonism confirmation. actives 27% (n = 1,600). inhibition, % at 6.5 µM. shares compounds with MC4R antagonist. MC4R-expressing cells, MTII-stimulated cAMP, TR-FRET; in the data active = inhibition above about 29%;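 note: 0% = agonist stimulated wells alone and 100% = agonist stimulated wells plus saturating reference antagonist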
Active calls of the source: *; ? = inconclusive; / = not tested or not shown; + = active, no number.

SMILES	UPR CHOP act	MC4R antagonist	MC4R ag barr	A1 inh	XBP1 UPR activ	cAMP nonselect	MC4R antag conf
CCOC(=O)c1ccc(NC(=O)N2CCN(c3cccc(OC)c3)CC2)cc1	0.2	29.0*	0.2	0.0	6.3	-4.7	-6.1
Cc1ccc(Nc2nc(N/N=C/c3c[nH]c4ccccc34)nc(N3CCOCC3)n2)cc1	31.8	31.1*	2.8	1.1	28.9	4.6	19.1
Oc1ccc(-c2cn3c(n2)SCC3)cc1	-1.9	-4.2	-1.9	0.5	-2.0	/	/
Oc1ccc(CN2CCCCC2)c2cccnc12	7.4	-7.0	-0.7	0.7	17.0	/	/
O=C(OCc1ccccc1F)c1cnc(Cl)c(Cl)c1	3.3	39.6*	-2.1	2.5	3.5	25.1*	38.1*
CSCCC(NC(=O)c1ccc([N+](=O)[O-])cc1Cl)C(=O)OC(C)C(=O)NCc1ccco1 (centres undefined)	-0.3	28.7*	-2.1	0.3	1.7	8.5	18.4
CCc1ccccc1N(CC(=O)NCc1ccco1)C(=O)CCC(=O)Nc1ccccn1	0.5	30.9*	4.1	0.2	-3.1	-1.7	-12.2
Cc1cc(Sc2ncnc(N)c2[N+](=O)[O-])ncn1	-9.3	38.2*	-1.3	3.8	-8.3	16.4*	36.1*
CCOC(=O)N1CCN(Cc2ccccn2)CC1	-1.4	-2.9	1.3	0.0	0.6	/	/
CSCCC(NC(=O)c1ccc([N+](=O)[O-])cc1Cl)C(=O)OCC(=O)C12CC3CC(CC(C3)C1)C2 (centres undefined)	3.8	33.1*	1.9	0.5	-3.6	-3.2	1.8
COc1ccc(NC(=O)N2CCN(c3nc4ccccc4n3C(C)C)CC2)cc1	-0.2	30.2*	3.5	-0.3	-5.4	0.6	2.0
Cc1sc(NC(=O)CSc2nnc(COc3ccccc3)n2C)c(C#N)c1C	-2.0	11.8	7.1	-0.1	-1.4	/	/
CC(C)(C)c1ccc(C(O)c2ncc(-c3ccc(F)cc3)[nH]2)cc1 (centres undefined)	/	11.2	0.5	/	/	/	/
Cn1cc(-c2coc3c(C(=O)NCc4cccc(Cl)c4)cccc23)cn1	/	6.3	0.6	/	/	/	/
Cc1cccc(C)c1NC(=O)CSc1nc(COc2ccccc2)nc2ccccc12	0.3	11.3	6.7	-0.2	1.8	/	/
N#Cc1ccc(-c2ccccc2)nc1SCC(=O)c1cccc(Cl)c1	0.4	-4.1	0.9	-0.5	-0.9	/	/
CC1(C(=O)O)CCN1C(=O)c1cccnc1Oc1ccccc1 (centres undefined)	/	14.9	3.5	/	/	/	/
CN1C(=O)CC(C(=O)Nc2ccccc2F)SC1=Nc1ccc2c(c1)OCO2 (centres undefined)	-1.0	32.5*	1.4	0.6	-1.4	2.2	-0.9
CSc1ccc(OC2CCCCC2NS(=O)(=O)c2ccc(Cl)cc2)cc1 (centres undefined)	-2.6	30.7*	1.5	0.7	0.4	0.2	15.7
C(=C\c1ccccc1)/C=N/N1CCN(Cc2ccccc2)CC1	7.1	29.9*	6.7	0.0	-1.8	-2.8	-3.7
S=c1[nH]c2ccccc2n2c(=S)[nH]nc12	-0.8	31.1*	-3.0	-1.4	-1.7	46.0*	73.6*
CC(C)Oc1ccc(F)cc1-c1cc(C(=O)Nc2ccc(C(C)(C)C)cc2)[nH]n1	/	6.5	5.1	/	/	/	/
O=C(CSc1ccccn1)N1CCOCC1	2.7	29.4*	1.0	-0.2	-0.6	0.1	-3.3
O=C(C(=Cc1ccccc1)CN1CCCCC1)c1ccccc1	/	19.0	-1.4	/	/	/	/
Cc1cc(C(=O)OCC(=O)c2ccc(Br)s2)no1	0.0	37.0*	-1.1	-0.9	0.4	5.1	9.4
SMILES	UPR CHOP act	MC4R antagonist	MC4R ag barr	A1 inh	XBP1 UPR activ	cAMP nonselect	MC4R antag conf
CCOC(=O)C1CCCN(C(=O)c2cccc([N+](=O)[O-])c2C)C1 (centres undefined)	0.5	32.1*	1.2	1.3	-1.9	-1.5	3.9
COc1cc2[nH]c3c(Cl)ncnc3c2cc1OC	-0.7	-15.9	-3.3	-1.6	4.4	/	/
Cc1sc2nc(SCC(=O)NCc3ccco3)n(C)c(=O)c2c1C	-1.3	-1.5	-0.2	1.4	-1.2	/	/
CCCc1nnc(NC(=O)c2nc(S(=O)(=O)Cc3cccc(C)c3)ncc2Cl)s1	31.3	37.7*	-4.9	?	-5.5	24.9*	47.4*
CC(C)(C)OC(=O)CNC(=O)c1[nH]cnc1C(=O)NC1CCN(C(=O)OC(C)(C)C)CC1	0.6	/	/	-0.7	-0.9	/	/
CC(NC(=O)COC(=O)CNS(=O)(=O)/C=C/c1ccccc1)c1ccccc1 (centres undefined)	2.3	29.7*	1.9	1.3	0.5	11.9	22.8
CC(C)(C)CC(C)(C)c1ccc(O)c(Cc2ccc(Cl)cc2Cl)c1	/	43.9*	2.1	/	/	0.2	16.1
Cc1ccc(N/C(N)=N/c2nc(CSc3nnc(N)s3)cc(=O)[nH]2)cc1	-1.9	-7.1	-0.6	0.2	-1.5	/	/
COc1ccc(CC2(CO)CCN(Cc3cnn(C)c3C)CC2)cc1	0.3	29.7*	-0.8	1.1	-3.0	-2.9	-14.3
CNC(=O)c1ccc(-c2ccc(OC)cc2)s1	1.7	7.5	0.2	-4.9	2.7	/	/
C[C@H](CO)N1C[C@H](C)[C@@H](CN(C)S(=O)(=O)c2ccccc2)Oc2c(NS(=O)(=O)c3ccccc3)cccc2C1=O	-0.7	8.0	-1.6	/	-0.5	/	/
O=C(CSc1nc2ccccc2o1)Nc1nc2c(s1)CCCC2	/	-2.6	-1.6	/	/	/	/
CCOC(=O)c1c(N)sc(C(O)(C(F)(F)F)C(F)(F)F)c1-c1ccc(Cl)cc1	-0.6	1.2	-2.2	0.2	-3.5	/	/
Clc1ccc(-c2nnc(-c3ccco3)nc2N2CCCCC2)cc1	3.3	29.4*	-0.5	-0.1	-2.5	0.0	6.1

Screens deposited in PubChem by several laboratories.
